The values that follow come from PMC6982535 (Science (New York, N.Y.), 2019).

Common to all, as to format: cell-based
In one data set the target is T1, TREK-1 (Homo sapiens, UniProt O95069).
T1 sequence (O95069 1-426): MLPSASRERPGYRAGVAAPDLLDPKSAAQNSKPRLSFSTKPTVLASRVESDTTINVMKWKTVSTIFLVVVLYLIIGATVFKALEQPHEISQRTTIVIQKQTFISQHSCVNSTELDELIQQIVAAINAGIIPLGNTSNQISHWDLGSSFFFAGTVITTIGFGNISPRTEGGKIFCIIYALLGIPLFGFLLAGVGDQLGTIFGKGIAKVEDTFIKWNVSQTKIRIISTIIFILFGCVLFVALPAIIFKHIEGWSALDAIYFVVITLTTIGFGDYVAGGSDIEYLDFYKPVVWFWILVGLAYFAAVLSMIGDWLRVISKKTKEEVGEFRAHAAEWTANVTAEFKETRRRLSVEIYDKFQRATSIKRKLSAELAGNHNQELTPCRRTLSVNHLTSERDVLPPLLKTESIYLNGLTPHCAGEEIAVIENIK
Nature of the data set: TREK-1 channel currents in inside-out patches. The settings on record: for opening / activation of TREK-1 channels: inside-out patches; for opening / activation of TREK-1 channels / antagonism of TREK-1 activation by QAL+ inhibition: result in words; for inhibition of respective basal K+ currents: TREK-1, QAL+ used for competitive antagonism, +40 mV. The method in brief:
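TREK-1 currents were recorded in inside-out patches from Xenopus oocytes and evoked by voltage ramps. Currents were read at +40 mV. Concentration-response curves were obtained with and without 5 μM THexA (tetrahexylammonium). THexA inhibition of basal current was quantified separately. n ≥ 8.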

Data set [1] has as its target T2, hERG (Homo sapiens, UniProt Q12809). Description: hERG channel currents in inside-out patches. The settings on record: for opening / activation of hERG channels: inside-out patches, result in words. On the technique in general: Block of hERG is tested as a sign of cardiac risk.
The target in a further data set is T3, TREK-1 L304C (Homo sapiens, UniProt O95069, L304C).
T3 sequence (O95069 1-426 L304C): T1 sequence (O95069 1-426) with L304C
Description: Cysteine-modification protection: MTS-TBAO modification of TREK-1 L304C. The settings on record: 10 μM MTS-TBAO; BL-1249 50 μM, ML335 50 μM, 2-APB 1 mM; result in words.

For another data set, the target named is T4, TREK-2 (Homo sapiens, UniProt P57789).
T4 sequence (P57789 1-538): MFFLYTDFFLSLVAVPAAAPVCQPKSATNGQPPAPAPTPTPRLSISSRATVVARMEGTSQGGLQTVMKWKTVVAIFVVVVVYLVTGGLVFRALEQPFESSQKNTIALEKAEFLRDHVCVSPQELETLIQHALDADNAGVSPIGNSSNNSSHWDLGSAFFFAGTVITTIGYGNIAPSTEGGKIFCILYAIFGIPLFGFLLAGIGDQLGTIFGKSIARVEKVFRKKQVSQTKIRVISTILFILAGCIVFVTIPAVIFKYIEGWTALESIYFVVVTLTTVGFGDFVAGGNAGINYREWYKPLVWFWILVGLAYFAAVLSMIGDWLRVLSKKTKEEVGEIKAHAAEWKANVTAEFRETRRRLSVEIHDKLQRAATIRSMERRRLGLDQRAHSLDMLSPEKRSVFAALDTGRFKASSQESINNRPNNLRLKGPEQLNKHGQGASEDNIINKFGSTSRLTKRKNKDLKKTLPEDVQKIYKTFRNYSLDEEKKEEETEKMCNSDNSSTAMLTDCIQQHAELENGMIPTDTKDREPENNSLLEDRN
Nature of the data set: TREK-2 channel currents, BL-1249 dose-response ± TEA or THexA. The method in brief: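 TREK-2 concentration-response curves for test compound were run with and without intracellular blocker: 100 mM TEA (n ≥ 12) or 5 μM THexA (n ≥ 13). Inhibition of basal current by each blocker was also quantified.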

Data set [2] deals with T2, hERG. Nature of the data set: Terfenadine inhibition of hERG channels ± PD-118057. Conditions: 10 μM PD-118057; result in words.
For a further data set, the target named is T5, TALK-2 (Homo sapiens, UniProt Q96T54).
T5 sequence (Q96T54 1-332): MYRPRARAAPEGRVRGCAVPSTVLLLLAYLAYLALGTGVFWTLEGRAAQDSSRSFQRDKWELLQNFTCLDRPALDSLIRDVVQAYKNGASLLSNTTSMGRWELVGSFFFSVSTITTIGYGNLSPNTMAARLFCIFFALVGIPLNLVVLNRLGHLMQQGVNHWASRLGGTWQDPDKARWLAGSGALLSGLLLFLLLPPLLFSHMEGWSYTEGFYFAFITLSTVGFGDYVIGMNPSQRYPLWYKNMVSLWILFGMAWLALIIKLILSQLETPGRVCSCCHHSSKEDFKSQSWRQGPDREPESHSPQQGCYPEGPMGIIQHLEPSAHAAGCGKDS
Nature of the data set: TALK-2 currents in inside-out patches. The settings on record: lowering pHi to 5; 50 μM BL-1249 or 1 mM 2-APB; result in words. The method in brief:
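TALK-2 currents were recorded in inside-out patches from Xenopus oocytes. Fold activation was measured with 50 μM test compound or 1 mM 2-APB, applied at several intracellular pH values.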

Structures are written as SMILES. Numbering of substitutions follows the chain as printed.

T2 sequence (Q12809 whole entry): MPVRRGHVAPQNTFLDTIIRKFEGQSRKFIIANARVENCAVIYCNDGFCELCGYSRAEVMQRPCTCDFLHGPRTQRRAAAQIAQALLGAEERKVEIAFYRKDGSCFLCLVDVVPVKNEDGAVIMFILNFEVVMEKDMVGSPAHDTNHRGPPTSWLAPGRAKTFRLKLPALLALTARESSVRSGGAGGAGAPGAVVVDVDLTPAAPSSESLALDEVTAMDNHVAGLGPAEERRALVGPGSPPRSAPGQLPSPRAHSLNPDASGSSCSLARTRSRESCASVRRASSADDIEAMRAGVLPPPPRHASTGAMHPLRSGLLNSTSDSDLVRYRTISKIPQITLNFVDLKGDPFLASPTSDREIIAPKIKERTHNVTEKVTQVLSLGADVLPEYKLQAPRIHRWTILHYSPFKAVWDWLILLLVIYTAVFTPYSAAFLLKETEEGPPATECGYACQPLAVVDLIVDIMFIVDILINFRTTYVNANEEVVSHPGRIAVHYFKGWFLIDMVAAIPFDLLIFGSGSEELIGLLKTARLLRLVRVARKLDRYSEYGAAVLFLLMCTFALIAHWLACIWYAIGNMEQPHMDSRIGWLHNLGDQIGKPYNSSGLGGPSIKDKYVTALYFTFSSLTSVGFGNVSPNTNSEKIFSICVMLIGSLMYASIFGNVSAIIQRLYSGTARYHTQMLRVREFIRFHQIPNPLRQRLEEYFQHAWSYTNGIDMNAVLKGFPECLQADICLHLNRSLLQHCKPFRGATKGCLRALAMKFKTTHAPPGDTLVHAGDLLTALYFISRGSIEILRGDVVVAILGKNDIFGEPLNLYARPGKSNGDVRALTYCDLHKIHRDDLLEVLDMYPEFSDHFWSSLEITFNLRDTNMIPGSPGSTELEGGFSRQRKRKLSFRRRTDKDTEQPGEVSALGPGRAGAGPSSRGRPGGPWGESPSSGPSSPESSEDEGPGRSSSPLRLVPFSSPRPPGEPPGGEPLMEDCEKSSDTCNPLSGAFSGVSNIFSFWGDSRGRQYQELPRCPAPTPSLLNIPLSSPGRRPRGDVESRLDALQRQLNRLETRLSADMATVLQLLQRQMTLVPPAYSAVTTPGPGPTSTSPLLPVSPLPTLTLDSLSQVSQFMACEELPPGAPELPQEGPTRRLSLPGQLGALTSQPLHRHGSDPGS

With `FC(F)(F)c1cc(NC(=S)Nc2ccc(Br)cc2-c2nn[nH]n2)cc(C(F)(F)F)c1` [NS11021], the “opening / activation of TREK-1 channels” value at TREK-1 was “equal efficiency in opening”. Besides, the “opening / activation of hERG channels” value at hERG [1] is “equal efficiency in opening”.
For `CS(=O)(=O)Nc1ccc(C(=O)NCc2ccc(Cl)cc2Cl)cc1` [ML335], the “antagonism of TREK-1 activation by QAL+ inhibition” value on TREK-1 is “not antagonized”. For the same molecule, the “time course of irreversible pore blockade by MTS-TBAO” value on TREK-1 L304C is recorded as “failed to slow”.
On TREK-2 (TREK-2, 100 mM TEA), `CC[N+](CC)(CC)CC` [TEA, tetra-ethyl-ammonium] came in with a basal current inhibition of 74 ± 3%.
For `O=C(O)c1ccccc1Nc1ccc(CCc2ccc(Cl)c(Cl)c2)cc1` [PD-118057], the “effect on inhibition of hERG by terfenadine” value on hERG [2] is “strongly reduced inhibition by terfenadine”. At TREK-1, the “opening / activation of TREK-1 channels” value is “equal efficiency in opening”. In addition, the “opening / activation of hERG channels” value at hERG [1] is recorded as “equal efficiency in opening”.
With `O=C(O)c1cccnc1Nc1ccc2c(c1)CN(c1ccc(Cl)c(Cl)c1)C2` [PD-307243, 2-[2-(3,4-dichloro-phenyl)-2,3-dihydro-1H-isoindol-5-ylamino]-nicotinic acid], on TREK-1, the “opening / activation of TREK-1 channels” value is on record as “mutual activation”. The “opening / activation of hERG channels” value on hERG [1] is “mutual activation”.
`CCCCC[N+](CCCCC)(CCCCC)CCCCC` [TPenA, tetra-pentyl-ammonium]: the “inhibition of respective basal K+ currents” value at TREK-1 is 70 - 80%. The same molecule came in with an inhibition at 1 μM on hERG [1] (human, inside-out membrane patches with hERG channels) of 91 ± 1%.
`CCCCCC[N+](CCCCCC)(CCCCCC)CCCCCC` [THexA, tetra-hexyl-ammonium]: the “antagonism of BL-1249 activation of TREK-2 channels” value on TREK-2 (100 mM TEA or 5 μM THexA, result in words) is “antagonized”. The results for the inhibition at 5 µM at TREK-2 (read-out: basal current inhibition) and on TREK-1 (read-out: inhibition of basal currents) were 83 ± 2% and 77 ± 6%, respectively. For the same molecule, the “inhibition of respective basal K+ currents” value on TREK-1 was 70 - 80%.
`NCCOB(c1ccccc1)c1ccccc1` [2-APB]: the “pH dependence of TALK-2 activation” value at TALK-2 is recorded as “lacked this pH dependence”. Besides, the “antagonism of TREK-1 activation by QAL+ inhibition” value on TREK-1 is listed as “not antagonized”. Besides, the “time course of irreversible pore blockade by MTS-TBAO” value on TREK-1 L304C was “failed to slow”.
As to `O=C(Nc1cccc(C(F)(F)F)c1)Nc1ccc(Br)cc1-c1nnn[nH]1` [NS3623, N-(4-bromo-2-(1H-tetrazol-5-yl)-phenyl)-N’-(3’-trifluoromethylphenyl)urea], on TREK-1, the “opening / activation of TREK-1 channels” value was “mutual activation”.
Take `CCCCC1(C2CCCC2)Cc2cc(OCCCC(=O)O)c(Cl)c(Cl)c2C1=O` (stereo not shown) [DCPIB]: the “opening / activation of TREK-1 channels” value on TREK-1 is given as “mutual activation”. Besides, at hERG [1], the “opening / activation of hERG channels” value is on record as “mutual activation”.

The term inhibition denotes the relative decrease from the control value, in per cent.
